The record followed here is ChEMBL document CHEMBL5230166, “Novel quinoline-piperazine hybrids: the design, synthesis and evaluation of antibacterial and antituberculosis properties” (RSC Med Chem, 2023).

What all share (assay type): functional
The test system of assay [1] is Staphylococcus aureus. The assay is described as follows: Antibacterial activity against methicillin sensitive Staphylococcus aureus ATCC 29213 assessed as inhibition of bacterial growth incubated for 22 to 24 hrs. To be noted: time 22-24 hrs. The essentials:
(§1)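 Broth MIC referenced to an earlier protocol. Inocula come from mid-log cultures sub-cultured on soybean casein digest agar, adjusted to McFarland (~10⁸ CFU/mL), then diluted to ~10⁵ CFU/mL. Compounds and controls are serially diluted from 64 to 0.03 µg/mL. Tested in triplicate, read after 22–24 h at 37 °C. MIC is the lowest concentration with no visible growth.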

Assay [2] concerns Staphylococcus aureus. The assay is described as follows: Antibacterial activity against methicillin resistant Staphylococcus aureus ATCC 33591 assessed as inhibition of bacterial growth incubated for 22 to 24 hrs. To be noted: time 22-24 hrs. The essentials:
(§2)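 Broth microdilution MIC. Strains were subcultured on Soybean Casein Digest Agar, and inocula were taken from mid-log culture, adjusted to McFarland (~10⁸ CFU/mL), then diluted to ~10⁵ CFU/mL. Serial dilutions ran from 64 to 0.03 µg/mL. Plates were incubated 22–24 h at 37 °C, in triplicate. MIC was the lowest concentration with no visible growth.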

The subject of assay [3] is Staphylococcus epidermidis. The assay is described as follows: Antibacterial activity against clinical isolate methicillin resistant Staphylococcus epidermidis AB 735 assessed as inhibition of bacterial growth incubated for 22 to 24 hrs. To be noted: time 22-24 hrs.
A further assay deals with Enterococcus faecalis. The assay is described as follows: Antibacterial activity against vancomycin resistant Enterococcus faecalis ATCC 700802 assessed as inhibition of bacterial growth incubated for 22 to 24 hrs. To be noted: time 22-24 hrs. A digest of the protocol: as §2
The test system of a further assay is Enterococcus faecium. The assay is described as follows: Antibacterial activity against Enterococcus faecium ATCC 49624 assessed as inhibition of bacterial growth incubated for 22 to 24 hrs. To be noted: time 22-24 hrs. The essentials: as §1
In another assay the test system is Escherichia coli. The assay can be described thus: Antibacterial activity against clinical isolate Escherichia coli AB 117 assessed as inhibition of bacterial growth incubated for 22 to 24 hrs. To be noted: time 22-24 hrs.
For a further assay, the system named is Klebsiella pneumoniae. The assay is described as follows: Antibacterial activity against clinical isolate Klebsiella pneumoniae AB 356 assessed as inhibition of bacterial growth incubated for 22 to 24 hrs. To be noted: time 22-24 hrs.
In the next assay the test system is Pseudomonas aeruginosa. The assay can be described thus: Antibacterial activity against clinical isolate Pseudomonas aeruginosa AB 645 assessed as inhibition of bacterial growth incubated for 22 to 24 hrs. To be noted: time 22-24 hrs.
The test system of another assay is Acinetobacter baumannii. The assay can be described thus: Antibacterial activity against clinical isolate Acinetobacter baumannii BAA 747 assessed as inhibition of bacterial growth incubated for 22 to 24 hrs. To be noted: time 22-24 hrs.
A further assay concerns Moraxella catarrhalis. The assay can be described thus: Antibacterial activity against Moraxella catarrhalis ATCC 25238 assessed as inhibition of bacterial growth incubated for 22 to 24 hrs. To be noted: time 22-24 hrs. A digest of the protocol:
as §1

In assay [4] the test system is Mycolicibacterium smegmatis. The assay is described as follows: Antibacterial activity against Mycobacterium smegmatis ATCC 607 assessed as inhibition of bacterial growth incubated for 2 days by CLSI protocol based broth microdilution method. To be noted: ATCC 607, 48 h, time 2 day. The essentials:
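CLSI broth microdilution in Middlebrook 7H9 with 10% ADC. Compounds are dissolved in DMSO at 4.0 mg/mL (stock) and serially diluted from 64 to 0.015 µg/mL. Inoculum is ~10⁵ CFU/mL, checked by plating on 7H11 agar. Rifampin and levofloxacin are positive controls; drug-free broth with DMSO is the negative control. Growth inhibition is read after 2 days at 37 °C as MIC.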
For orientation: Dilution methods test growth across graded concentrations, often in twofold steps.

The test system of assay [5] is Mycobacterium tuberculosis. The assay is described as follows: Antibacterial activity against Mycobacterium tuberculosis H37Rv ATCC 25618 assessed as inhibition of bacterial growth incubated for 2 days by CLSI protocol based broth microdilution method. To be noted: H37Rv ATCC 25618, 48 h, time 2 day.

Values after ≈ are worked out from the molar mass of the structure shown.

Consider `COc1ccc2nc(CN3CCN(C(=O)c4c(Cl)cccc4Cl)CC3)cc(OC)c2c1`, for which the MIC (in the assay with Staphylococcus aureus [1]; in the assay on Staphylococcus aureus [2]; in assay [3]; with Enterococcus faecalis; in the assay with Enterococcus faecium; in the assay on Escherichia coli) was more than 64 µg/mL each time. Moreover, the MIC (in the assay on Klebsiella pneumoniae; with Pseudomonas aeruginosa; in the assay with Acinetobacter baumannii; with Moraxella catarrhalis; in assay [4]; in assay [5]) was more than 64 µg/mL in each case.
With `COc1cc(CN2CCN(S(=O)(=O)c3ccc(Cl)cc3Cl)CC2)nc2ccc(F)cc12`, the minimum inhibitory concentration (MIC) (in the assay with Staphylococcus aureus [1]; in the assay on Staphylococcus aureus [2]; in [3]; in the assay with Enterococcus faecalis; with Enterococcus faecium; in the assay with Escherichia coli) was more than 64 µg/mL each time. The MIC (with Klebsiella pneumoniae; in the assay with Pseudomonas aeruginosa; in the assay on Acinetobacter baumannii; in the assay with Moraxella catarrhalis; in [4]; in [5]) was more than 64 µg/mL throughout.
`COc1cccc(C(=O)N2CCN(Cc3cc(OC)c4cc(OC)ccc4n3)CC2)c1`: the MIC (in the assay with Staphylococcus aureus [1]; in the assay on Staphylococcus aureus [2]; in [3]; with Enterococcus faecalis; in the assay with Enterococcus faecium; with Escherichia coli) was more than 64 µg/mL each time. Also, the MIC (with Klebsiella pneumoniae; in the assay with Pseudomonas aeruginosa; in the assay with Acinetobacter baumannii; in the assay with Moraxella catarrhalis; in assay [4]; in [5]) was more than 64 µg/mL each time.
Take `COc1ccc2nc(CN3CCN(C(=O)c4ccccc4F)CC3)cc(OC)c2c1`: the MIC (with Staphylococcus aureus [1]; in the assay with Staphylococcus aureus [2]; in assay [3]; in the assay with Enterococcus faecalis; with Enterococcus faecium; in the assay on Escherichia coli) was more than 64 µg/mL in each case. Further, the MIC (with Klebsiella pneumoniae; with Pseudomonas aeruginosa; in the assay with Acinetobacter baumannii; in the assay with Moraxella catarrhalis; in assay [4]; in assay [5]) was more than 64 µg/mL throughout.
In the case of `COc1cc(CN2CCN(C(=O)c3cccc(Cl)c3)CC2)nc2ccc(F)cc12`, the minimal inhibitory concentration (MIC) (in the assay with Staphylococcus aureus [1]; in the assay with Staphylococcus aureus [2]; in [3]; in the assay on Enterococcus faecalis; with Enterococcus faecium; in the assay on Escherichia coli) was more than 64 µg/mL each time. In addition, the MIC (commonly the least concentration at which growth counts as inhibited) in the assay on Klebsiella pneumoniae is more than 64 µg/mL; with Pseudomonas aeruginosa it was more than 64 µg/mL; with Acinetobacter baumannii, more than 64 µg/mL; with Moraxella catarrhalis, 64 µg/mL (≈ 155 µM); in assay [4], more than 64 µg/mL; in assay [5], more than 64 µg/mL.
Regarding `COc1cc(CN2CCN(C(=O)c3ccccc3C)CC2)nc2ccc(F)cc12`, the minimal inhibitory concentration (MIC) (in the assay on Staphylococcus aureus [1]; in the assay with Staphylococcus aureus [2]; in assay [3]; in the assay on Enterococcus faecalis; in the assay on Enterococcus faecium; with Escherichia coli) was more than 64 µg/mL in each case. The MIC (in the assay on Klebsiella pneumoniae; with Pseudomonas aeruginosa; with Acinetobacter baumannii; in the assay with Moraxella catarrhalis; in assay [4]; in [5]) was more than 64 µg/mL in each case.
As for `COc1ccc2nc(CN3CCN(C(=O)c4ccc(Cl)cc4Cl)CC3)cc(OC)c2c1`, the MIC (in the assay with Staphylococcus aureus [1]; in the assay on Staphylococcus aureus [2]; in assay [3]; in the assay on Enterococcus faecalis; with Enterococcus faecium; in the assay on Escherichia coli) was more than 64 µg/mL in each case. In addition, the MIC (in the assay with Klebsiella pneumoniae; in the assay with Pseudomonas aeruginosa; with Acinetobacter baumannii; in the assay with Moraxella catarrhalis; in assay [4]; in [5]) was more than 64 µg/mL in each case.
As for `COc1ccc2nc(CN3CCN(S(=O)(=O)c4c(C)cc(C)cc4C)CC3)cc(OC)c2c1`, the MIC (in the assay with Staphylococcus aureus [1]; in the assay on Staphylococcus aureus [2]; in assay [3]; with Enterococcus faecalis; in the assay with Enterococcus faecium; in the assay with Escherichia coli) was more than 64 µg/mL throughout. Also, the MIC (with Klebsiella pneumoniae; with Pseudomonas aeruginosa; in the assay with Acinetobacter baumannii; with Moraxella catarrhalis; in [4]; in [5]) was more than 64 µg/mL in each case.
Consider `COc1cc(CN2CCN(S(=O)(=O)c3ccc(C)cc3)CC2)nc2ccc(F)cc12`, for which the MIC was 64 µg/mL (≈ 149 µM) in the assay with Staphylococcus aureus [1]; more than 64 µg/mL in the assay with Staphylococcus aureus [2]; 32 µg/mL (≈ 74.5 µM) in assay [3]; more than 64 µg/mL in the assay with Enterococcus faecalis; more than 64 µg/mL in the assay on Enterococcus faecium; more than 64 µg/mL in the assay on Escherichia coli. In addition, the minimum inhibitory concentration (MIC) in the assay with Klebsiella pneumoniae was more than 64 µg/mL; with Pseudomonas aeruginosa it was more than 64 µg/mL; with Acinetobacter baumannii, more than 64 µg/mL; with Moraxella catarrhalis, 16 µg/mL (≈ 37.3 µM); in assay [4], more than 64 µg/mL; in assay [5], more than 64 µg/mL.
With `COc1ccc2nc(CN3CCN(S(=O)(=O)c4ccc(NC(C)=O)cc4)CC3)cc(OC)c2c1`, the MIC (in the assay with Staphylococcus aureus [1]; in the assay on Staphylococcus aureus [2]; in [3]; in the assay with Enterococcus faecalis; in the assay on Enterococcus faecium; in the assay with Escherichia coli) was more than 64 µg/mL each time. In addition, the minimal inhibitory concentration (MIC) (in the assay with Klebsiella pneumoniae; with Pseudomonas aeruginosa; in the assay with Acinetobacter baumannii; in the assay on Moraxella catarrhalis; in assay [4]; in assay [5]) was more than 64 µg/mL each time.
With `COc1ccc(C(=O)N2CCN(Cc3cc(OC)c4cc(F)ccc4n3)CC2)cc1`, the MIC (in the assay on Staphylococcus aureus [1]; with Staphylococcus aureus [2]; in assay [3]; with Enterococcus faecalis; with Enterococcus faecium; in the assay with Escherichia coli) was more than 64 µg/mL in each case. The minimal inhibitory concentration (MIC) (in the assay on Klebsiella pneumoniae; in the assay on Pseudomonas aeruginosa; with Acinetobacter baumannii; in the assay with Moraxella catarrhalis; in assay [4]; in [5]) was more than 64 µg/mL each time.
As for `COc1cc(CN2CCN(S(=O)(=O)c3ccc(NC(C)=O)cc3)CC2)nc2ccc(F)cc12`, the minimal inhibitory concentration (MIC) in the assay on Staphylococcus aureus [1] was more than 64 µg/mL; with Staphylococcus aureus [2] it was more than 64 µg/mL; in assay [3], 64 µg/mL (≈ 135 µM); in the assay on Enterococcus faecalis it was more than 64 µg/mL; with Enterococcus faecium it was more than 64 µg/mL; in the assay on Escherichia coli, more than 64 µg/mL. In addition, the MIC in the assay with Klebsiella pneumoniae is more than 64 µg/mL; in the assay on Pseudomonas aeruginosa, more than 64 µg/mL; with Acinetobacter baumannii it was more than 64 µg/mL; in the assay with Moraxella catarrhalis, 32 µg/mL (≈ 67.7 µM); in assay [4] it was more than 64 µg/mL; in assay [5], more than 64 µg/mL.
